pEC50: −log10 of the molar value.
Legend:
[1] = In vitro antimalarial activity against the Plasmodium falciparum FCR3; assay type: functional
FM3A [2] = assay: Selectivity ratio of cytotoxicity against FM3A cells to antimalarial activity against Plasmodium falciparum FCR3; assay type: functional, Mus musculus
FM3A [3] = assay: In vitro cytotoxicity against mouse mammary FM3A cells; assay type: cell-based
Plasmodium berghei [4] = assay: (§1) In vivo antimalarial activity against Plasmodium berghei infected mice (Mus musculus); assay type: functional
Outline: (§2)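 Infected mice were dosed, and activity is reported as the doses giving 50% and 90% effect (ED50 and ED90), in µmol/kg.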

Plasmodium berghei [5] = assay: as §1; assay type: functional; outline: as §2; remark: listed apart in the source

| SMILES | pEC50 [1] | Selectivity (FM3A [2]) | pEC50 (FM3A [3]) | ED50 (Plasmodium berghei [4]) [µmol/kg] | ED50 (Plasmodium berghei [5]) [µmol/kg] | ED90 (Plasmodium berghei [5]) [µM/kg] |
| --- | --- | --- | --- | --- | --- | --- |
| CC1(C)[C@H](n2cnc3ccccc3c2=O)C(=O)C[C@H]2[C@@H](O)CCCN21 | 8.55 | 857 | – | – | – | – |
| CC1(C)[C@@H](n2cnc3ccccc3c2=O)C(=O)C[C@@H]2[C@@H](O)CCCN21 | 8.80 | 238 | – | – | – | – |
| CCOC(=O)N1CCC[C@H](O)C1CC(=O)Cn1cnc2ccccc2c1=O (some centres undefined) | 5.32 | >3.5 | < 4.77 | – | – | – |
| O=C(CC1NCCC[C@@H]1O)Cn1cnccc1=O (some centres undefined) | – | >32 | < 4.72 | – | – | – |
| O=c1c2ccccc2ncn1C[C@@H]1C[C@@H]2[C@@H](O)CCCN2CO1 | – | 1027 | 5.42 | > 180 | 82 | – |
| COCO[C@H]1CCCN2CO[C@H](Cn3cnc4ccccc4c3=O)C[C@H]12 | 8.07 | 291 | 5.60 | – | – | – |
| O=c1c2ccccc2ccn1CC1(O)CC2NCCC[C@@H]2O1 (some centres undefined) | 5.68 | >3 | < 5.20 | – | – | – |
| O=c1c2ccccc2ncn1C[C@@H]1C[C@@H]2[C@H](O)CCCN2CO1 | 6.08 | >30 | < 4.60 | – | – | – |
| O=C(CC1NCCC[C@@H]1O)Cn1ccc2ccccc2c1=O (some centres undefined) | 6.30 | >32 | < 4.80 | – | – | – |
| CNc1ccccc1C(=O)NC1[C@@H](O)C[C@@H]2[C@@H](O)CCCN2C1(C)C (some centres undefined) | 6.22 | >28 | < 4.77 | – | – | – |
| CC1(C)[C@@H](n2cnc3ccccc3c2=O)[C@H](O)C[C@@H]2[C@@H](O)CCCN21 | 6.52 | 283 | 4.07 | – | – | – |
| CC1(C)[C@@H](n2cnc3ccccc3c2=O)[C@@H](O)C[C@@H]2[C@@H](O)CCCN21 | 6.40 | 70 | 5.55 | – | – | – |
| CC1(C)[C@@H](n2cnc3ccccc3c2=O)C(=O)C[C@@H]2[C@@H](O)CCC[N+]21[O-] (some centres undefined) | 7.00 | >290 | < 4.54 | – | – | – |
| CC1(C)[C@H](n2cnc3ccccc3c2=O)[C@H](O)C[C@H]2[C@@H](O)CCCN21 | 6.10 | >30 | < 4.62 | – | – | – |
| CC(=O)O[C@H]1CCCN2[C@H]1CC(=O)[C@@H](n1cnc3ccccc3c1=O)C2(C)C | 7.72 | 368 | 5.15 | – | – | – |
| CC(=O)O[C@H]1CCCN2[C@H]1C[C@@H](OC(C)=O)[C@@H](n1cnc3ccccc3c1=O)C2(C)C | 5.15 | >3 | < 4.68 | – | – | – |

| SMILES | pEC50 [1] | Selectivity (FM3A [2]) | pEC50 (FM3A [3]) | ED50 (Plasmodium berghei [4]) [µmol/kg] | ED50 (Plasmodium berghei [5]) [µmol/kg] | ED90 (Plasmodium berghei [5]) [µM/kg] |
| --- | --- | --- | --- | --- | --- | --- |
| CC(=O)O[C@H]1CCCN2[C@H]1C[C@@H](O)[C@@H](n1cnc3ccccc3c1=O)C2(C)C | 6.40 | >28 | < 4.96 | – | – | – |
| CC1(C)[C@H](n2cnc3ccccc3c2=O)[C@@H](O)C[C@H]2[C@@H](O)CCCN21 | 5.47 | >28 | < 4.00 | – | – | – |
| CC1(C)[C@@H](n2cnc3ccccc3c2=O)C(=O)C[C@@H]2C(=O)CCCN21 | 8.72 | >3105 | 5.23 | – | – | – |
| CC(=O)O[C@H]1CCCN2[C@@H]1CC(=O)[C@H](n1cnc3ccccc3c1=O)C2(C)C | 8.44 | 361 | 5.89 | – | – | – |
| CC1(C)[C@@H](N2CNc3ccccc3C2=O)[C@@H](O)C[C@@H]2[C@@H](O)CCCN21 | 6.38 | >38 | < 4.80 | – | – | – |
| CC1(C)[C@@H](n2cnc3ccccc3c2=O)C=C[C@@H]2[C@@H](O)CCCN21 | 5.32 | >7 | < 4.49 | – | – | – |
| CC1(C)[C@@H](n2cnc3ccccc3c2=O)CC[C@@H]2[C@@H](O)CCCN21 | 6.08 | >27 | < 4.66 | – | – | – |
| COC1=C[C@@H]2[C@@H](O)CCCN2C(C)(C)[C@H]1n1cnc2ccccc2c1=O | 5.89 | >51 | < 4.18 | – | – | – |
| O=c1c2ccccc2ncn1C[C@@H](O)CC1NCCC[C@@H]1O (some centres undefined) | 7.70 | 750 | – | – | 2.9 | 22 |
| O=c1ccncn1CC1(O)CC2NCCC[C@@H]2O1 (some centres undefined) | 7.40 | 175 | 5.15 | – | – | – |
| O=C(CC1NCCCC1=O)Cn1cnc2ccccc2c1=O (centres undefined) | 7.70 | 500 | 5.00 | – | 1.3 | 6.2 |
| CC(=O)O[C@H]1CCCN(C(C)=O)C1CC(=O)Cn1cnc2ccccc2c1=O (some centres undefined) | 6.04 | >32 | < 4.54 | – | – | – |
| C[C@@H]1CC[C@H]2[C@@H](C)C(=O)O[C@@H]3O[C@@]4(C)CC[C@@H]1[C@]32OO4 [ARTEMISININ] | 8.00 | 1000 | – | – | – | 46 |
| CCN(CC)CCCC(C)Nc1ccnc2cc(Cl)ccc12 (centres undefined) [CHLOROQUINE] | 7.74 | – | – | – | 4.7 | 9.4 |
| O=C(C[C@@H]1NCCC[C@H]1O)Cn1cnc2ccccc2c1=O [FEBRIFUGINE] | 6.15 | 243 | – | – | 1 | 5 |
| O=c1c2ccccc2ncn1CC1(O)C[C@@H]2NCCC[C@@H]2O1 (some centres undefined) [ISOFEBRIFUGINE] | 8.47 | 53 | – | – | 211 | >267 |

Reference: ChEMBL document CHEMBL1135466, “Potent antimalarial febrifugine analogues against the plasmodium malaria parasite” (J Med Chem, 2002)
